Source: ChEMBL document CHEMBL1649354, “Bioactivity-guided isolation of GABA(A) receptor modulating constituents from the rhizomes of Actaea racemosa” (J Nat Prod, 2010)

How the values were obtained:
Format in all cases: cell-based
Oocyte [1] = assay: Allosteric modulation of alpha1beta2gamma2S GABAA receptor expressed in Xenopus laevis oocytes assessed as stimulation of GABA-induced chloride current at 100 uM by electrophysiology
How it was run: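 Two-microelectrode voltage clamp; GABA at EC3-10 (eliciting 3–10% of maximal current, determined at the start of each experiment). Test material applied for 1 min equilibration before GABA, then co-applied. Stimulation calculated as (I(GABA+Comp)/IGABA) − 1 at 100 µM, reported as %. Mean ± SE, n = 4–7 oocytes, at least two oocyte batches; oocytes with currents >3 µA discarded.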

Oocyte [2] = assay: (§1) Allosteric modulation of alpha1beta2gamma2S GABAA receptor expressed in Xenopus laevis oocytes assessed as stimulation of GABA-induced chloride current by electrophysiology
How it was run: (§2)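 Two-microelectrode voltage clamp of oocytes. GABA applied at EC3-10 (3-10% of maximal current), set at the start of each experiment. Compound pre-applied for 1 min before GABA. Enhancement taken as (I(GABA+Comp)/IGABA) - 1. Concentration-response data fitted to 1/[1 + (EC50/[Comp])nH]. Mean ± SE from ≥4 oocytes and ≥2 oocyte batches.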

[3] = as §1; conditions: Oocyte; how it was run: as §2
Oocyte [4] = assay: Allosteric modulation of alpha1beta2gamma2S GABAA receptor expressed in Xenopus laevis oocytes assessed as stimulation of GABA-induced chloride current at 300 uM by electrophysiology; how it was run: as §2

SMILES	Activity (Oocyte [1])	Activity (Oocyte [2])	EC50 [3]	Activity (Oocyte [4])
CC(=O)OC(C)(C)[C@H]1O[C@@]23O[C@H]1C[C@@H](C)[C@@H]2[C@@]1(C)CC[C@@]24C[C@@]25CC[C@H](O[C@@H]2OC[C@H](O)[C@H](O)[C@H]2O)C(C)(C)[C@@H]5CC[C@H]4[C@]1(C)[C@H]3O	271%	Dose-dependent effect	26 µM	289%
C[C@@H]1C[C@@H]2O[C@@]3(O[C@@H]2C(C)(C)O)[C@H](O)[C@@]2(C)[C@@H]4CC[C@H]5C(C)(C)[C@@H](O[C@@H]6OC[C@@H](O)[C@H](O)[C@H]6O)CC[C@@]56C[C@@]46CC[C@]2(C)[C@@H]13	189%	Dose-dependent effect	28 µM	256%
CC(=O)O[C@H](C[C@@H](C)[C@H]1C(=O)[C@H](O)[C@@]2(C)[C@@H]3CC[C@H]4C(C)(C)[C@@H](O)CC[C@@]45C[C@@]35CC[C@]12C)[C@H]1OC1(C)C	64%			
C[C@@H]1C[C@@H]2O[C@@]3(O[C@@H]2C(C)(C)O)[C@H](O)[C@@]2(C)[C@@H]4CC[C@H]5C(C)(C)[C@@H](O)CC[C@@]56C[C@@]46CC[C@]2(C)[C@@H]13	104%			
CC(=O)O[C@@H]1C[C@@]23C[C@@]24CC[C@H](O[C@@H]2OC[C@@H](O)[C@H](O)[C@H]2O)C(C)(C)[C@@H]4CC[C@H]3[C@]2(C)C[C@@H]3O[C@]4(C[C@@H](C)[C@@H]3[C@@]12C)O[C@H](O)[C@@]1(C)O[C@@H]41 [ACTEIN]	305%	Dose-dependent effect	36 µM	378%
CC(=O)O[C@H](C[C@@H](C)[C@H]1C(=O)[C@H](O)[C@@]2(C)[C@@H]3CC[C@H]4C(C)(C)[C@@H](O[C@@H]5OC[C@@H](O)[C@H](O)[C@H]5O)CC[C@@]45C[C@@]35CC[C@]12C)[C@H]1OC1(C)C	1690%	Dose-dependent effect	27 µM	1950%
CC(=O)O[C@@H]1C[C@@]23C[C@@]24CC[C@H](O)C(C)(C)[C@@H]4CC[C@H]3[C@]2(C)C[C@@H]3O[C@]4(C[C@@H](C)[C@@H]3[C@@]12C)O[C@H](O)[C@@]1(C)O[C@H]41	126%			
